≈ marks a conversion by molar mass, not a printed value. Calls of active or inactive are those of the source. The rule behind the calls is not given here.
What was measured:
Type in all cases: functional, organism-based
Meloidogyne incognita [1] = experiment: Nematotoxic activity against Meloidogyne incognita (root-knot nematode)
Outline: (§1)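 Freshly hatched J2 (24 h old), extracted from tomato roots, were exposed to test solutions at 25 J2 per well. Plates were kept in the dark at 28 °C with water and solvent-carrier controls. Nematodes were scored under an inverted microscope (40×) as motile or paralyzed. Paralysis was corrected for the water control by the Schneider-Orelli formula. EC50 came from log-logistic regression. Experiments were run twice.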

Meloidogyne incognita [2] = experiment: Nematotoxic activity against freshly hatched Meloidogyne incognita J2 (root-knot nematode) isolated from tomato roots assessed as induction of nematode paralysis measured 24 hr after immersion in compound test solutions
Outline: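 Freshly hatched (24 h) J2 extracted from tomato roots; 25 J2 per well in 96-well plates, kept in the dark at 28 °C. Motile or paralyzed J2 were scored under an inverted microscope at 40×. Paralysis was corrected for the water control (Schneider-Orelli). EC50 was fitted by log-logistic regression on the mean of five replicates; experiments were run twice.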

Meloidogyne incognita [3] = experiment: Nematotoxic activity against freshly hatched Meloidogyne incognita J2 (root-knot nematode) isolated from tomato roots assessed as induction of nematode paralysis at 1000 ug/mL measured 24 hr after immersion in compound test solutions; outline: as §1
Meloidogyne incognita [4] = experiment: Nematotoxic activity against freshly hatched Meloidogyne incognita J2 (root-knot nematode) isolated from tomato roots assessed as induction of microscopic damages in nematode body measured 24 hr after immersion in compound test solutions

Cc1ccc(C=O)o1 [5-METHYLFURFURAL]
EC50 (Meloidogyne incognita [1]): 45.7 µg/mL (≈ 0.415 mM)

Oc1cc(O)c2c(c1)O[C@@H](c1ccc(O)c(O)c1)[C@@H](O)C2 [(+)-EPICATECHIN]
EC50 (Meloidogyne incognita [2]): > 1000 µg/mL

O=Cc1ccc(CO)o1 [AES-103]
EC50 (Meloidogyne incognita [1]): 8.5 µg/mL (≈ 0.0674 mM)

O=C(O)c1ccccc1 [BENZOIC ACID]
EC50 (Meloidogyne incognita [2]): 501 µg/mL (≈ 4.1 mM)

O=C(O)c1ccc2ccccc2c1 [BETA-NAPHTOIC ACID]
EC50 (Meloidogyne incognita [2]): > 1000 µg/mL

O=C(O)/C=C/c1ccc(O)c(O)c1 [CAFFEIC ACID]
Activity (Meloidogyne incognita [3]): inactive
EC50 (Meloidogyne incognita [2]): > 1000 µg/mL

Oc1cc(O)c2c(c1)OC(c1ccc(O)c(O)c1)C(O)C2 (stereo not given) [CATECHIN]
EC50 (Meloidogyne incognita [2]): > 1000 µg/mL

O=C(/C=C/c1ccc(O)c(O)c1)O[C@@H]1C[C@](O)(C(=O)O)C[C@@H](O)[C@H]1O [CHLOROGENIC ACID]
EC50 (Meloidogyne incognita [2]): > 1000 µg/mL

O=C(O)/C=C/c1ccc(O)cc1 [COUMARIC ACID]
EC50 (Meloidogyne incognita [2]): 840 µg/mL (≈ 5.12 mM)

COc1cc(/C=C/C(=O)O)ccc1O [FERULATE]
EC50 (Meloidogyne incognita [2]): > 1000 µg/mL

O=Cc1ccco1 [FURFURAL]
Activity (Meloidogyne incognita [4]): Active
EC50 (Meloidogyne incognita [1]): 41.1 µg/mL (≈ 0.428 mM)

O=C(O)c1cc(O)c(O)c(O)c1 [GALLIC ACID]
EC50 (Meloidogyne incognita [2]): > 1000 µg/mL

CCCCCC(=O)O [HEXANOATE]
EC50 (Meloidogyne incognita [1]): 38.3 µg/mL (≈ 0.33 mM)

O=C(O)CC(O)C(=O)O (stereo not given) [MALIC ACID]
EC50 (Meloidogyne incognita [2]): > 1000 µg/mL

O=C(O)c1cccnc1 [NIACIN]
EC50 (Meloidogyne incognita [2]): 1730 µg/mL (≈ 14.1 mM)

CCCCCCCCCCCCCCCC(=O)O [PALMITIC ACID]
EC50 (Meloidogyne incognita [1]): 38.3 µg/mL (≈ 0.149 mM)

O=C(O)c1ccc(O)cc1 [PARABEN]
EC50 (Meloidogyne incognita [2]): 871 µg/mL (≈ 6.31 mM)

O=C(O)c1ccc(O)c(O)c1 [PROTOCATECHUIC ACID]
EC50 (Meloidogyne incognita [2]): > 1000 µg/mL

C[C@@H]1O[C@@H](OC[C@H]2O[C@@H](Oc3c(-c4ccc(O)c(O)c4)oc4cc(O)cc(O)c4c3=O)[C@H](O)[C@@H](O)[C@@H]2O)[C@H](O)[C@H](O)[C@H]1O [RUTIN]
EC50 (Meloidogyne incognita [2]): > 1000 µg/mL

O=C(O)c1ccccc1O [SALICYLIC ACID]
Activity (Meloidogyne incognita [3]): Active
EC50 (Meloidogyne incognita [2]): 379 µg/mL (≈ 2.74 mM)
LC50 (Meloidogyne incognita [1]): 46 µg/mL (≈ 0.333 mM)

COc1cc(C(=O)O)ccc1O [VANILLIC ACID]
EC50 (Meloidogyne incognita [2]): > 1000 µg/mL
